{"source": "ChEMBL document CHEMBL4346672", "about": "“Antimicrobial and KPC/AmpC inhibitory activity of functionalized benzosiloxaboroles” (Eur J Med Chem, 2019)", "key": {"[1]": {"system": "Stenotrophomonas maltophilia", "assay": "Antibacterial activity against Stenotrophomonas maltophilia ATCC 13637 measured after 18 hrs by CLSI broth dilution method", "assay_type": "functional", "conditions": "ATCC 13637, 18 h", "procedure,_shortened": "(§1)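 Broth MIC in Mueller-Hinton II broth following CLSI, compounds dissolved in DMSO. Strains subcultured twice on tryptic soy agar before testing. Growth read after 35 °C, 18 h.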"}, "[2]": {"system": "Meyerozyma guilliermondii", "assay": "Antifungal activity against Candida guilliermondii IBA 155 assessed as decrease in fungal cell growth at 0.78 to 12.5 mg/L incubated for 24 hrs by CLSI broth dilution method", "assay_type": "functional", "conditions": "IBA 155, 24 h", "procedure,_shortened": "(§2)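 Yeast broth dilution in RPMI 1640 with 2% glucose, compounds in DMSO. Yeasts pre-grown on Sabouraud dextrose agar. Growth read after 35 °C, 24 h.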"}, "[3]": {"system": "Staphylococcus aureus", "assay": "Antibacterial activity against Staphylococcus aureus ATCC 6538P assessed as diameter of zone inhibition measured after 18 hrs by CLSI disc diffusion method", "assay_type": "functional", "procedure,_shortened": "(§3)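 Disc diffusion on Mueller-Hinton II agar. Compounds dissolved in DMSO. Strains stored at -80 °C and subcultured twice on tryptic soy agar before testing. Inhibition zones read after 35 °C, 18 h.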"}, "[4]": {"system": "Escherichia coli", "assay": "Antibacterial activity against Escherichia coli ATCC 25922 measured after 18 hrs by CLSI broth dilution method", "assay_type": "functional", "conditions": "ATCC 25922, 18 h", "procedure,_shortened": "as §1"}, "[5]": {"system": "Burkholderia cepacia", "assay": "Antibacterial activity against Burkholderia cepacia ATCC 25416 measured after 18 hrs by CLSI broth dilution method", "assay_type": "functional", "conditions": "ATCC 25416, 18 h", "procedure,_shortened": "as §1"}, "[6]": {"system": "Proteus mirabilis", "assay": "Antibacterial activity against Proteus mirabilis ATCC 12453 measured after 18 hrs by CLSI broth dilution method", "assay_type": "functional", "conditions": "ATCC 12453, 18 h", "procedure,_shortened": "as §1"}, "[7]": {"system": "Serratia marcescens", "assay": "Antibacterial activity against Serratia marcescens ATCC 13880 measured after 18 hrs by CLSI broth dilution method", "assay_type": "functional", "conditions": "ATCC 13880, 18 h", "procedure,_shortened": "as §1"}, "[8]": {"system": "Stenotrophomonas maltophilia", "assay": "Antibacterial activity against Stenotrophomonas maltophilia ATCC 13637 assessed as diameter of zone inhibition measured after 18 hrs by CLSI disc diffusion method", "assay_type": "functional", "procedure,_shortened": "as §3"}, "[9]": {"system": "Escherichia coli", "assay": "Antibacterial activity against Escherichia coli ATCC 25922 assessed as fold reduction of MIC in presence of efflux pump inhibitor PAbetaN incubated for 18 hrs by CLSI broth microdilution method", "assay_type": "functional", "procedure,_shortened": "(§4)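 MICs determined with and without PAβN at 50 mg/L in Mueller-Hinton broth containing 1 mM MgSO₄. 2-fold serial dilutions per CLSI. Fold change taken from the paired MICs after 35 °C, 18 h.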"}, "[10]": {"system": "Saccharomyces cerevisiae", "assay": "Antifungal activity against Saccharomyces cerevisiae ATCC 9763 diameter of zone inhibition incubated for 24 hrs by CLSI disc diffusion method", "assay_type": "functional", "procedure,_shortened": "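Disc-diffusion run on Mueller-Hinton II agar with 2% glucose and 0.5 mg/L methylene blue, using compounds in DMSO. Yeast was precultured on Sabouraud dextrose agar (24–48 h, 30 °C). Zones read after 24 h at 35 °C.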"}, "[11]": {"system": "Stenotrophomonas maltophilia", "assay": "Antibacterial activity against Stenotrophomonas maltophilia ATCC 13637 assessed as fold reduction of MIC in presence of efflux pump inhibitor PAbetaN incubated for 18 hrs by broth microdilution method", "assay_type": "functional", "procedure,_shortened": "as §4"}, "[12]": {"system": "Escherichia coli", "assay": "Antibacterial activity against Escherichia coli ATCC 25922 assessed as diameter of zone inhibition measured after 18 hrs by CLSI disc diffusion method", "assay_type": "functional", "procedure,_shortened": "as §3"}, "[13]": {"system": "Candida albicans", "assay": "Antifungal activity against Candida albicans ATCC 90028 assessed as diameter of zone inhibition incubated for 24 hrs by CLSI disc diffusion method", "assay_type": "functional", "procedure,_shortened": "(§5)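 Yeast disc diffusion on Mueller-Hinton agar supplemented with 2% glucose and 0.5 mg/L methylene blue. Compounds in DMSO. Yeasts subcultured on Sabouraud dextrose agar before testing. Zones read after 35 °C, 24 h.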"}, "[14]": {"assay": "Dissociation constant, pKa1 of compound in 0.1 M NaOH by potentiometric analysis", "assay_type": "physicochemical"}, "[15]": {"system": "Staphylococcus epidermidis", "assay": "Antibacterial activity against Staphylococcus epidermidis ATCC 12228 measured after 18 hrs by CLSI broth dilution method", "assay_type": "functional", "conditions": "ATCC 12228, 18 h", "procedure,_shortened": "as §1"}, "[16]": {"system": "Pseudomonas aeruginosa", "assay": "Antibacterial activity against Pseudomonas aeruginosa ATCC 27853 assessed as diameter of zone inhibition measured after 18 hrs by CLSI disc diffusion method", "assay_type": "functional, organism-based", "procedure,_shortened": "as §3"}, "[17]": {"system": "Bacillus subtilis", "assay": "Antibacterial activity against Bacillus subtilis ATCC 6633 assessed as diameter of zone inhibition measured after 18 hrs by CLSI disc diffusion method", "assay_type": "functional", "procedure,_shortened": "as §3"}, "[18]": {"system": "Enterobacter cloacae", "assay": "Antibacterial activity against Enterobacter cloacae DSM 6234 assessed as diameter of zone inhibition measured after 18 hrs by CLSI disc diffusion method", "assay_type": "functional", "procedure,_shortened": "as §3"}, "[19]": {"system": "Candida parapsilosis", "assay": "Antifungal activity against Candida parapsilosis ATCC 22019 assessed as diameter of zone inhibition incubated for 24 hrs by CLSI disc diffusion method", "assay_type": "functional", "procedure,_shortened": "as §5"}, "[20]": {"system": "Staphylococcus aureus", "assay": "Antibacterial activity against Staphylococcus aureus ATCC 6538P measured after 18 hrs by CLSI broth dilution method", "assay_type": "functional", "procedure,_shortened": "as §1"}, "[21]": {"system": "Klebsiella pneumoniae", "assay": "Antibacterial activity against Klebsiella pneumoniae ATCC 13883 measured after 18 hrs by CLSI broth dilution method", "assay_type": "functional", "conditions": "ATCC 13883, 18 h", "procedure,_shortened": "as §1"}, "[22]": {"system": "Acinetobacter baumannii", "assay": "Antibacterial activity against Acinetobacter baumannii ATCC 19606 assessed as diameter of zone inhibition measured after 18 hrs by CLSI disc diffusion method", "assay_type": "functional", "procedure,_shortened": "as §3"}, "[23]": {"system": "Pichia kudriavzevii", "assay": "Antifungal activity against Candida krusei ATCC 6258 assessed as diameter of zone inhibition incubated for 24 hrs by CLSI disc diffusion method", "assay_type": "functional", "procedure,_shortened": "as §5"}, "[24]": {"system": "Saccharomyces cerevisiae", "assay": "Antifungal activity against Saccharomyces cerevisiae ATCC 9763 assessed as decrease in fungal cell growth at 0.78 to 12.5 mg/L incubated for 24 hrs by CLSI broth dilution method", "assay_type": "functional", "conditions": "ATCC 9763, 24 h", "procedure,_shortened": "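Yeast strain subcultured on Sabouraud dextrose agar for 24–48 h at 30 °C before testing. Compounds dissolved in DMSO.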"}, "[25]": {"system": "Burkholderia cepacia", "assay": "Antibacterial activity against Burkholderia cepacia ATCC 25416 assessed as diameter of zone inhibition measured after 18 hrs by CLSI disc diffusion method", "assay_type": "functional", "procedure,_shortened": "as §3"}, "[26]": {"system": "Enterobacter cloacae", "assay": "Antibacterial activity against Enterobacter cloacae DSM 6234 assessed as fold reduction of MIC in presence of efflux pump inhibitor PAbetaN incubated for 18 hrs by broth microdilution method", "assay_type": "functional", "procedure,_shortened": "as §4"}, "[27]": {"system": "Staphylococcus epidermidis", "assay": "Antibacterial activity against Staphylococcus epidermidis ATCC 12228 assessed as diameter of zone inhibition measured after 18 hrs by CLSI disc diffusion method", "assay_type": "functional", "procedure,_shortened": "as §3"}, "[28]": {"system": "Meyerozyma guilliermondii", "assay": "Antifungal activity against Candida guilliermondii IBA 155 assessed as diameter of zone inhibition incubated for 24 hrs by CLSI disc diffusion method", "assay_type": "functional", "procedure,_shortened": "as §5"}, "[29]": {"system": "Enterococcus faecalis", "assay": "Antibacterial activity against Enterococcus faecalis ATCC 29212 measured after 18 hrs by CLSI broth dilution method", "assay_type": "functional", "conditions": "ATCC 29212, 18 h", "procedure,_shortened": "as §1"}, "[30]": {"system": "Pseudomonas aeruginosa", "assay": "Antibacterial activity against Pseudomonas aeruginosa ATCC 27853 measured after 18 hrs by CLSI broth dilution method", "assay_type": "functional", "conditions": "ATCC 27853, 18 h", "procedure,_shortened": "as §1"}, "[31]": {"system": "Enterobacter cloacae", "assay": "Antibacterial activity against Enterobacter cloacae DSM 6234 measured after 18 hrs by CLSI broth dilution method", "assay_type": "functional", "conditions": "DSM 6234, 18 h", "procedure,_shortened": "as §1"}, "[32]": {"system": "Enterococcus faecium", "assay": "Antibacterial activity against Enterococcus faecium ATCC 6057 measured after 18 hrs by CLSI broth dilution method", "assay_type": "functional", "conditions": "ATCC 6057, 18 h", "procedure,_shortened": "as §1"}, "[33]": {"system": "Candida albicans", "assay": "Antifungal activity against Candida albicans ATCC 90028 assessed as decrease in fungal cell growth at 0.78 to 12.5 mg/L incubated for 24 hrs by CLSI broth dilution method", "assay_type": "functional", "conditions": "ATCC 90028, 24 h", "procedure,_shortened": "as §2"}}, "note": "Activity calls are given as the source filed them. The calls are words filed in the database; no cut-off is given here.", "data": [{"compound": "C[Si]1(C)OB(O)c2ccc(Cl)cc21", "values": [{"measurement": "MIC", "setting": "[1]", "value": 100, "unit": "µg/mL"}, {"measurement": "MIC", "setting": "[2]", "value": 25, "unit": "µg/mL"}, {"measurement": "diameter of the inhibition zone (DIZ)", "setting": "[3]", "value": 20, "unit": "mm"}, {"measurement": "MIC", "setting": "[4]", "value": 400, "unit": "µg/mL"}, {"measurement": "MIC", "setting": "[5]", "value": "> 400", "unit": "µg/mL"}, {"measurement": "MIC", "setting": "[6]", "value": "> 400", "unit": "µg/mL"}, {"measurement": "MIC", "setting": "[7]", "value": "> 400", "unit": "µg/mL"}, {"measurement": "diameter of the inhibition zone (DIZ)", "setting": "[8]", "value": 19, "unit": "mm"}, {"measurement": "fold change (FC)", "setting": "[9]", "value": 64}, {"measurement": "diameter of the inhibition zone (DIZ)", "setting": "[10]", "value": 47, "unit": "mm"}, {"measurement": "fold change (FC)", "setting": "[11]", "value": 16}, {"measurement": "diameter of the inhibition zone (DIZ)", "setting": "[12]", "value": "inactive"}, {"measurement": "diameter of the inhibition zone (DIZ)", "setting": "[13]", "value": 28, "unit": "mm"}, {"measurement": "pKa", "setting": "[14]", "value": 7.3}, {"measurement": "MIC", "setting": "[15]", "value": 25, "unit": "µg/mL"}, {"measurement": "diameter of the inhibition zone (DIZ)", "setting": "[16]", "value": "inactive"}, {"measurement": "diameter of the inhibition zone (DIZ)", "setting": "[17]", "value": 34, "unit": "mm"}, {"measurement": "diameter of the inhibition zone (DIZ)", "setting": "[18]", "value": "inactive"}, {"measurement": "diameter of the inhibition zone (DIZ)", "setting": "[19]", "value": 18, "unit": "mm"}, {"measurement": "MIC", "setting": "[20]", "value": 50, "unit": "µg/mL"}, {"measurement": "MIC", "setting": "[21]", "value": 400, "unit": "µg/mL"}, {"measurement": "diameter of the inhibition zone (DIZ)", "setting": "[22]", "value": 13, "unit": "mm"}, {"measurement": "diameter of the inhibition zone (DIZ)", "setting": "[23]", "value": 26, "unit": "mm"}, {"measurement": "MIC", "setting": "[24]", "value": 6.25, "unit": "µg/mL"}, {"measurement": "diameter of the inhibition zone (DIZ)", "setting": "[25]", "value": 11, "unit": "mm"}, {"measurement": "fold change (FC)", "setting": "[26]", "value": 64}, {"measurement": "diameter of the inhibition zone (DIZ)", "setting": "[27]", "value": 33, "unit": "mm"}, {"measurement": "diameter of the inhibition zone (DIZ)", "setting": "[28]", "value": 30, "unit": "mm"}, {"measurement": "MIC", "setting": "[29]", "value": 100, "unit": "µg/mL"}, {"measurement": "MIC", "setting": "[30]", "value": "> 400", "unit": "µg/mL"}, {"measurement": "MIC", "setting": "[31]", "value": "> 400", "unit": "µg/mL"}, {"measurement": "MIC", "setting": "[32]", "value": 50, "unit": "µg/mL"}, {"measurement": "MIC", "setting": "[33]", "value": 12.5, "unit": "µg/mL"}]}]}
